High-throughput results (PubChem BioAssay)
S1P3 ag: agonists of human S1P3 receptor; Q99500; S1P3 NFAT-BLA reporter cells, agonism, FRET ratio; relative to 1 µM S1P, basal subtracted; activation, % at 4.5 µM; 0.1% of 60,000 active; AID 373;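 active = activation above the screen-wide mean plus 3 SD, cut at about 4.5% in these data, passing the limit was not always enough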
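Assay system: CHO cells stably expressing human S1P3, Gα16 and NFAT-β-lactamase reporter. Timing: overnight plating, 4 h compound 37 °C, 2 h substrate RT. Signal: β-lactamase FRET emission ratio 460/535 nm. Measure: percent activation versus median 1 µM S1P response, basal-subtracted, per plate. Repeats: primary screen single test, confirmation screen in triplicate.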
5HT1E antag: blocks the human 5-HT1E serotonin receptor | CHO 5-HT1E Ga15 NFAT-bla reporter, FRET, antagonist | 0.99% of 65,000 active | inhibition, % at 6 µM | AID 571 | P28566;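 active = inhibition above a set limit, the mean inhibition across every tested compound plus 3 SD, cut at about 29% in these data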;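 also: signal is the 460 over 535 nm emission ratio of beta-lactamase substrate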
Target sequence (P28566 whole entry, looked up): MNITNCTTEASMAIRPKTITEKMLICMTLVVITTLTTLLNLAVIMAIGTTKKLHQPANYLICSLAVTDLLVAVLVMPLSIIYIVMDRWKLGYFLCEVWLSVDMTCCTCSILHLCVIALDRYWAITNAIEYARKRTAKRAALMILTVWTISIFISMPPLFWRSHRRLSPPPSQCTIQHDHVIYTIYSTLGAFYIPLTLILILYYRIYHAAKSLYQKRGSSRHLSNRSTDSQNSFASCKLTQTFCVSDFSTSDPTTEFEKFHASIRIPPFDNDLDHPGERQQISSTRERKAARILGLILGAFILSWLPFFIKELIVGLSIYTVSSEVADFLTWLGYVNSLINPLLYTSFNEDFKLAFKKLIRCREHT
5HT1a antag: antagonists of human 5-HT1a serotonin receptor | AID 612 | CHO 5-HT1a Ga15 NFAT-bla reporter, antagonist mode | 0.68% of 62,000 active | inhibition, % at 10 µM;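 active = inhibition above the mean of all tested compounds plus 3 SD, cut at about 43% in these data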;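 also: receptor stimulated by 5-CT agonist at 100 nM near EC80; beta-lactamase reporter measured by ratiometric fluorescence of a cleavable substrate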
HTR1E agonist: 5-HT1E (human) receptor agonism | P28566 | 0.69% of 65,000 active | activation, % at 6 µM | CHO 5-HT1E Ga15 NFAT-bla reporter, FRET; 0% DMSO wells, 100% control agonist wells;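 active = activation above a set limit, the screen-wide mean activation plus 3 SD, cut at about 8.5% in these data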
HTR1A agonist: agonists of human 5-HT1a serotonin receptor. CHO 5-HT1a Ga15 NFAT-bla reporter, FRET ratio; 0% basal, 100% maximal reference agonist. activation, % at 10 µM. P08908. 0.56% of 65,000 active;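 active = activation above the screen-wide mean activation plus 3 SD, cut at about 19% in these data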
S1P1 ag-PAM: activates or potentiates agonism at human S1P1 receptor; P21453; S1P1 CRE-bla cells, forskolin, beta-lactamase FRET, potentiator mode; S1P1 agonist co-added at EC20, 2 nM; 100% = saturating reference agonist, 0% = basal; activation, % at 9.5 µM; 0.57% of 56,000 active; AID 449;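 active = activation above a cutoff set at the mean activation of all tested compounds plus 3 SD, cut at about 54% in these data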;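 also: forskolin at 4 µM as EC80 and the EC20 agonist is SEW2871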
Hits are given with their value; – = inactive; · = not tested or not shown. The list is not random: actives were taken first. Their share in the collection is about 3%.

SMILES | S1P3 ag | 5HT1E antag | 5HT1a antag | HTR1E agonist | HTR1A agonist | S1P1 ag-PAM
N=c1c(S(=O)(=O)c2ccc(Cl)cc2)cc2c(=O)n3ccccc3nc2n1CCN1CCOCC1 | – | – | – | – | 24 | –
CCOc1cccc(-c2nnc3n2N=C(c2cc(OC)ccc2OC)CS3)c1 | · | 61 | – | – | – | ·
CCNc1ccc(C(=O)OCC)cc1NC(=O)c1cccc(N(C)C)c1 | · | 45 | – | – | – | ·
CCC(=O)N1CCN(c2nc(C)nc3sc(C)c(C)c23)CC1 | – | – | – | – | – | –
Cn1c(=O)[nH]c(=O)c2[nH]c(N(Cc3ccccc3)Cc3ccccc3)nc21 | – | 29 | – | – | – | –
CN1CCN(C2=C(Cl)C(=O)N(Cc3ccccc3)C2=O)CC1 | – | – | – | 17 | – | –
Cc1nc2nc(-c3cccs3)cn2nc1C | – | 39 | – | – | – | –
O=C(C1CCN(Cc2ccc(OCc3ccccc3)cc2)CC1)N1CCCC1 | – | – | – | 11 | – | –
CCC(CC)C(=O)Nc1cc(=O)n(C)c(=O)n1C | – | – | – | – | 36 | –
COc1ccc(C(=O)N2CCc3cc(OC)c(OC)cc3C2)cc1OC | – | – | – | – | – | –
CCN1C(=O)c2ccccc2S(=O)c2ccc(C(=O)NC3CC3)cc21 (stereo not drawn) | – | – | – | – | – | –
COc1ccc(Cc2nc(-c3ccc(-n4cccc4)cc3)no2)cc1OC | – | – | – | – | – | 66
CCn1c(Sc2ccc(N)cc2Cl)nc2ccccc21 | – | – | – | – | – | ·
CC(C)CSc1nc(N2CCOCC2)c2c(c1C#N)CC(C)(C)SC2 | – | 29 | · | – | – | –
CC(C)c1ccc2oc(-c3cc(N)ccc3O)nc2c1 | – | – | – | – | – | 64
COc1cc(C2=NOC(C(=O)NCc3ccc(F)cc3)C2)cc(OC)c1OC (stereo not drawn) | – | 70 | 56 | – | – | –
CCCCCOc1ccc(N2C(=O)CC(N(O)c3ccccc3)C2=O)cc1 (stereo not drawn) | – | – | – | – | – | –
O=C(c1ccc(=O)[nH]c1)N(Cc1ccco1)C1(C(=O)NC2CCCC2)CCCCC1 | · | – | – | – | – | ·
Cc1ccc(Cl)cc1N1CCN(C(=O)C2CCN(c3nnc(-n4cccc4)s3)CC2)CC1 | – | – | – | – | – | 87
Cc1noc(C)c1C(=O)OCC(=O)NCCC1=CCCCC1 | – | – | – | – | – | –
Cn1cc(/C=N/n2cnc3scc(-c4ccc(Cl)cc4)c3c2=O)c2ccccc21 | – | 82.6 | 71.1 | – | – | –
CCSc1nc(N2CCOCC2)c2c(c1C#N)CCCC2 | 4.7 | – | – | – | – | –
COc1cc(NCCCC(C)N)c2ncccc2c1 (stereo not drawn) | – | – | – | – | – | –
COc1ccccc1S(=O)Cc1ccc(C(=O)NCCc2ccc(Cl)cc2)o1 (stereo not drawn) | – | – | – | – | – | –
Cc1ccc(-c2csc3nnc(SCC(=O)Nc4cccc(C)n4)n23)cc1 | – | – | – | – | – | –
SMILES | S1P3 ag | 5HT1E antag | 5HT1a antag | HTR1E agonist | HTR1A agonist | S1P1 ag-PAM
Cc1cc(C(=O)CSc2nnc(-c3ccco3)o2)c(C)n1-c1ccc2c(c1)OCCO2 | – | – | – | – | – | 62.3
COc1ccc(NS(=O)(=O)c2ccc3c(c2)Cc2ccccc2-3)cn1 | – | – | – | – | – | ·
COc1cccc(-c2cn3nc(C)c(C)nc3n2)c1 | – | – | – | – | – | –
O=C(CSc1nnc(-c2cccs2)o1)c1cccs1 | – | – | – | – | – | –
Cc1cc(C)n(Cc2ccc(C(=O)NCCC3=CCCCC3)o2)n1 | – | – | · | – | 65.1 | –
CC(OC(=O)c1cccs1)C(=O)NCc1ccco1 (stereo not drawn) | – | – | – | 15.7 | – | –
C=CCn1c(-c2cccs2)nc2ccccc21 | – | – | – | – | – | –
CCOc1ccccc1N(CC(=O)NC1CCCCC1)S(C)(=O)=O | – | – | – | – | – | –
N#Cc1cc2c(=O)n3ccccc3nc2n(Cc2cccnc2)c1=N | · | – | – | – | – | ·
CC1=CC(C)(C)N(C(=O)c2ccc(F)cc2)c2cc3c(cc21)OCO3 | – | – | 43 | – | – | –
COCCN1Cc2cccc(C(=O)NCc3ccc4c(c3)OCO4)c2C1=O | – | – | – | – | 238 | –
COc1ccccc1NC(=O)N1CCN(c2cccc(C(F)(F)F)c2)CC1 | – | – | – | 13 | – | –
O=C(CN(CCc1ccccc1)C(=O)CN1C(=O)COc2ccccc21)NCc1ccco1 | – | – | – | – | – | –
O=C(CSc1nnc(Cn2nnc3ccccc32)o1)N(Cc1ccc(F)cc1)c1ccccc1 | – | – | – | – | – | 67.9
CC(=O)NCCN=Cc1sc2ccccc2c1O | · | – | – | – | 49 | ·
COc1cc(-c2nc3n(n2)C(c2cccc(OC)c2OC)C2=C(CCCC2=O)N3)cc(OC)c1OC (stereo not drawn) | – | – | – | – | – | –
COc1ccc(CNc2nc(-c3cccnc3)nn2C(=O)c2cccs2)cc1 | – | 31.0 | – | – | – | –
C=C(C)c1nc(N)nc(N)n1 | – | – | – | – | 32 | –
O=C(c1ccccc1)c1cc2ccccc2o1 | – | – | – | – | – | –
CC(=O)Cc1nsc(NC(=O)c2ccc(COc3ccccc3)o2)n1 | – | – | – | – | – | –
Cc1ccc(-n2c(C)cc(C(=O)COC(=O)c3c(C)noc3C)c2C)cc1 | – | – | – | – | – | 61.6
COC(=O)c1nnn(-c2nonc2N)c1CSc1ccc(Cl)cc1 | – | 30 | – | – | – | –
CCOc1ccc(CCNS(=O)(=O)c2cccc3nsnc23)cc1OCC | – | – | – | – | – | –
CCn1c(SCC(=O)Nc2cc3oc4ccccc4c3cc2OC)nnc1-c1cccs1 | – | – | – | – | 25 | ·
COC(=O)c1ccc(CSc2nc3scc(-c4cccs4)c3c(=O)[nH]2)o1 | – | – | – | – | – | –
Cc1ccc(NC(=O)Cn2nnc(C(=O)Nc3ccc(C)c(C)c3)c2N)cc1 | · | 36 | – | – | – | ·
c1ccc2c(CC3=NCCN3)cccc2c1 | – | – | · | 9.2 | – | –
CN(C)CCN(Cc1ccccc1)c1ccccn1 | – | – | · | – | – | –
